An excerpt weighted towards active compounds, which were near 4.5% of everything screened.
CHOP inh – inhibitors of CHOP induction in ER stress response. AID 2732. 3.8% of 220,000 active. inhibition, % at 10 µM. CHO-K1 CHOP-promoter luciferase, tunicamycin-induced, 15-18 h;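 active = compounds that reduced the stress-induced luciferase reporter signal by more than about 70% of percent inhibition, limit read from the data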;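 note: 0% = tunicamycin plus vehicle and 100% = wells without tunicamycin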
p97 inhibitor – inhibitors of human p97 ATPase. AID 1481. 0.42% of 220,000 active. inhibition, % at 8 µM. recombinant p97 ATPase, Kinase-Glo ATP luminescence, 3 h; in the data active = inhibition above about 15%;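 note: 0% = DMSO vehicle and 100% = wells lacking enzyme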
Target sequence (P55072 whole entry, looked up): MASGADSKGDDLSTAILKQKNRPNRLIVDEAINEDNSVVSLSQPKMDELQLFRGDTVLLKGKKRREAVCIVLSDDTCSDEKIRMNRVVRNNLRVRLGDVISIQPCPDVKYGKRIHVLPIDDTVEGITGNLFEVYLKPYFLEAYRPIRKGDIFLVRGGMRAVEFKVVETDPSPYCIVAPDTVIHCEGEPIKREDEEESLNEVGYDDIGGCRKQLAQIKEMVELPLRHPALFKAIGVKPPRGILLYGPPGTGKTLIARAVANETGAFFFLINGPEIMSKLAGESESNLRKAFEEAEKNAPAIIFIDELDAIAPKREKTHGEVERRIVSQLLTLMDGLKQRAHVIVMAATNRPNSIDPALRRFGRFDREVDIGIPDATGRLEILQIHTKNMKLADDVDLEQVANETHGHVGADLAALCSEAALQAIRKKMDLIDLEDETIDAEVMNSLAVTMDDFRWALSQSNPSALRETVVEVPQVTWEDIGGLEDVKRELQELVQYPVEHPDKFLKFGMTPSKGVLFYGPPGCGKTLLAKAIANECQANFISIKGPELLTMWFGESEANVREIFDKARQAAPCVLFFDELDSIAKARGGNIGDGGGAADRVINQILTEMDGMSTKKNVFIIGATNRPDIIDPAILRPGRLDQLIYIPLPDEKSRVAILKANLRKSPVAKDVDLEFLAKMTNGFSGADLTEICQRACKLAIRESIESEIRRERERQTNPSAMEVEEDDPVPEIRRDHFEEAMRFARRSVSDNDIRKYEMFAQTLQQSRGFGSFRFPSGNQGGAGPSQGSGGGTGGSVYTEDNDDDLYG
UPR XBP1 act – adaptive UPR (XBP1) activation. CHO-XBP1 luciferase reporter, IRE1-XBP1 UPR activation, luminescence; percent of tunicamycin response, DMSO as zero. activation, % at 20 µM. 0.33% of 330,000 active. AID 463104;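 active = versus positive control, 20 µM dose yields 30% or more activation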;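 note: 100% = tunicamycin at 10 µg/mL and 0% = DMSO only wells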
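Material – CHO cell line with stable XBP1 luciferase reporter · Buffer or medium – F12 plus 10% FBS · Compound – single point, 20 µM final compound, 1% DMSO · Schedule – 16-18 h cell attachment at 37 °C, then 6 h compound exposure · Signal – Steady-Glo luminescence read · Benchmarks – high control tunicamycin 10 µg/mL final, low control DMSO vehicle only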
NS3 helicase inh – blocks Hepatitis C virus NS3 helicase unwinding. AID 1800. inhibition, % at 10.9 µM. 0.56% of 290,000 active. NS3 helicase DNA unwinding, Cy5 molecular beacon fluorescence;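 active = inhibition above the mean of all tested compounds plus 3 SD, set per campaign, cut at about 35% in these data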;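 note: 0% = DMSO wells and 100% = thioflavine S control wells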
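Compound dosing – single dose, 10.9 µM nominal final, DMSO 0.8% final · System – NS3 helicase fragment of HCV · Buffer or medium – MOPS pH 6.5, MgCl2, DTT, Tween20, BSA · Signal – Cy5 beacon fluorescence read at start and 1 h · Also added – annealed dual-labelled DNA beacon duplex, ATP-started · Schedule – 1 h at 25 °C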
PfM18AAP inh – PfM18AAP enzyme inhibition. recombinant PfM18AAP, H-Glu-NHMec fluorogenic cleavage. inhibition, % at 7.35 µM. 1.2% of 290,000 active;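 active = inhibition above the campaign mean inhibition over all tested compounds plus 3 SD, cut at about 28% in these data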;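 note: 0% = plate median of test compound wells and 100% = 2 mM ZnCl2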
UPR CHOP act – activators of apoptotic arm of unfolded protein response (CHOP). 0.34% of 330,000 active. CHO-CHOP luciferase reporter, UPR activation, luminescence; percent of tunicamycin response over DMSO baseline. activation, % at 10 µM. AID 449763;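 active = at 10 µM dose, activation of 40% or more, normalized to positive control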;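 note: 100% = tunicamycin at 10 µg/mL and 0% = DMSO alone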
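Evaluation: % reporter activation, DMSO baseline versus tunicamycin full activation; System: CHO-CHOP luciferase reporter cell line; Input: 500 cells/well; Incubation: 6 h compound treatment, 37 °C; Measured by: Steady-Glo luciferase luminescence; Dosing: one dose, 10 µM in 0.5% DMSO; Buffer or medium: F12 medium, 10% FBS; Benchmarks: positive tunicamycin 10 µg/mL, negative DMSO alone.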
NS3 helicase cf – HCV NS3 helicase inhibition, confirmation assay; shares compounds with NS3 helicase inh; NS3 helicase DNA unwinding, Cy5 molecular beacon fluorescence; inhibition, % at 10.9 µM; 31% of 1,600 active;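 active = inhibition above the mean of all tested compounds plus 3 SD, cutoff set per campaign, cut at about 36% in these data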
FID counter trip – intercalator displacement, NS3 helicase counter-screen. shares compounds with NS3 helicase inh. DNA fluorescent intercalator displacement, fluorescence. inhibition, % at 7.9 µM. 4% of 1,600 active; in the data active = inhibition above about 37%;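 note: 0% = vehicle and 100% = reference compound; higher means more displacement of ethidium bromide from the DNA hairpin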
DNA FID DR – displaces fluorescent intercalator from DNA, HCV helicase counter-screen; shares compounds with NS3 helicase inh; fluorescent intercalator displacement from DNA, fluorescence; IC50, µM; 120 tested, under 10 active; AID 2172; call rule not given here
Numbers without * were called inactive; nt = no result shown.

SMILES	CHOP inh	p97 inhibitor	UPR XBP1 act	NS3 helicase inh	PfM18AAP inh	UPR CHOP act	NS3 helicase cf	FID counter trip	others
O=C(O)c1nn(Cc2csc(-c3ccccc3)n2)c(=O)c2ccccc12	nt	nt	17	48*	7	1	8	-23
COc1ccc(-c2cn(-c3ccc(C)c(Cl)c3)c(=S)[nH]2)cc1OC	nt	nt	-4	-5	22	-1	nt	nt
O=C(N=C1SC2CS(=O)(=O)CC2N1c1ccc(Br)cc1)C1CCCO1 (configuration not stated)	nt	nt	-4	-3	-1	2	nt	nt
O=C(OCC(=O)N1CCCc2ccccc21)c1cc(Cl)ccc1O	nt	nt	-1	-6	0	0	nt	nt
O=c1cc(O)sc2ccccc12	1	2	0	-2	-11	-2	nt	nt
Cn1c(CCN2CCN(c3ccccn3)CC2)nc2cc(NC(=O)COc3ccc([N+](=O)[O-])cc3)ccc21	nt	nt	3	38*	-2	2	9	10
COc1cccc(COCC(O)Cn2cnc3cc(C)c(C)cc32)c1 (configuration not stated)	13	-3	-2	-9	-4	1	nt	nt
C/C(=N\NC(=S)NCCc1ccccc1)c1ccc(O)cc1O	nt	nt	3	50*	25	-2	12	12
CC1CCc2c(sc(NC(=O)CSc3nnc(-c4ccccc4)o3)c2C#N)C1 (configuration not stated)	74*	3	-2	47*	-10	1	1	6
Cc1ccc(NC(=O)CSc2sc3c(O)cc(=O)[nH]c3c2C#N)c(F)c1	nt	nt	0	36*	13	1	27	1
Cc1ccc(NC(=O)C2CCCN(C(=O)c3ccc(Cl)cc3)C2)cc1S(=O)(=O)N1CCOCC1 (configuration not stated)	11	0	0	-6	1	-2	nt	nt
O=C(/C(=N/N=C/c1ccc(O)c(O)c1O)c1ccccc1)c1ccccc1	72*	3	0	49*	22	0	1	27
CCOc1ccc(N2CC(C(=O)N3CCc4ccccc43)CC2=O)cc1 (configuration not stated)	nt	nt	-4	20	1	0	nt	nt
NC1=NC2(CCCCC2)N(c2ccc(F)cc2)C(N)=N1	17	2	-2	-2	-1	3	nt	nt
CCCCCC/C(C)=C1/SC(=S)NC1=O	31	4	-4	40*	-2	-1	12	0
O=C(CSc1nc2ccccc2c2nc3ccccc3n12)NCc1ccco1	-14	4	-2	-6	-3	-3	nt	nt
O=C1/C(=C\c2cc(Cl)c(O)c(Cl)c2)SC(=S)N1Cc1ccccc1	nt	nt	nt	41*	5	nt	66*	34
O=C(O)c1ccc(N/N=C/c2ccc(-c3cc(Cl)ccc3Cl)o2)cc1	38	-2	-2	40*	-11	-3	62*	14
Cc1ccc(C(=O)Nc2cccc([N+](=O)[O-])c2)cc1S(=O)(=O)Nc1ccc(C(=O)O)cc1	12	5	0	18	-5	3	nt	nt
COc1ccc(NC(=O)C2=NN(c3ccccc3)C(=O)CC2)cn1	nt	nt	0	nt	nt	2	nt	nt
Cc1nc(C)n(C(C)CNC(=O)c2cccc(Br)c2)n1 (configuration not stated)	nt	nt	-1	4	-3	0	nt	nt
O=C(CNc1ccc2ccccc2c1)N/N=C/c1ccc([N+](=O)[O-])o1	99*	-3	-2	55*	26	-1	0	11
